In paper PMC6242712 (ChemMedChem, 2018):
Read-outs that look alike come from different tables or passages of the source. One block for each molecule: values may come before it.

Assays:
PDI [1] = molecular target: T1, PDI (Homo sapiens, UniProt P07237); assay: PDI-catalyzed insulin reduction; assay type: biochemical
NU04 cells [2] = assay: MTT growth inhibition assay, NU04; settings: Homo sapiens, 72 h, read-out: IC50, cytotoxicity NU04
A172 cells [3] = assay: MTT growth inhibition assay, A172; settings: Homo sapiens, A 172, 72 h, read-out: IC50, cytotoxicity A172
U87MG cells [4] = assay: MTT growth inhibition assay, U87MG; settings: for IC50: read-out: IC50, cytotoxicity U87MG; for Effect on cell growth: in words
U118MG cells [5] = assay: MTT growth inhibition assay, U118MG; settings: Homo sapiens, U-118-MG, 72 h, read-out: IC50, cytotoxicity U118MG
PDI [6] = molecular target: T1, PDI; assay: Cellular thermal shift assay; assay type: cell-based; settings: U87MG cells, 2 hours
In short: (§1)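 U87MG cells (2 × 10^6 per 100 mm dish) were attached overnight, then treated with test compound (0.5, 1.0 or 2.0 μM) or DMSO for 2 h at 37 °C, 5% CO2. Cells were trypsinized, washed in DPBS and aliquoted. Aliquots were heated at set temperatures for 3 min, held 3 min at room temperature and freeze-thawed twice. Cleared supernatants were run on 10% SDS-PAGE and Western blotted.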

GRP78 [7] = molecular target: T2, GRP78 (Homo sapiens, UniProt P11021); assay: Cellular thermal shift assay; assay type: cell-based; settings: U87MG cells, 2 hours
T2 sequence (P11021 19-654): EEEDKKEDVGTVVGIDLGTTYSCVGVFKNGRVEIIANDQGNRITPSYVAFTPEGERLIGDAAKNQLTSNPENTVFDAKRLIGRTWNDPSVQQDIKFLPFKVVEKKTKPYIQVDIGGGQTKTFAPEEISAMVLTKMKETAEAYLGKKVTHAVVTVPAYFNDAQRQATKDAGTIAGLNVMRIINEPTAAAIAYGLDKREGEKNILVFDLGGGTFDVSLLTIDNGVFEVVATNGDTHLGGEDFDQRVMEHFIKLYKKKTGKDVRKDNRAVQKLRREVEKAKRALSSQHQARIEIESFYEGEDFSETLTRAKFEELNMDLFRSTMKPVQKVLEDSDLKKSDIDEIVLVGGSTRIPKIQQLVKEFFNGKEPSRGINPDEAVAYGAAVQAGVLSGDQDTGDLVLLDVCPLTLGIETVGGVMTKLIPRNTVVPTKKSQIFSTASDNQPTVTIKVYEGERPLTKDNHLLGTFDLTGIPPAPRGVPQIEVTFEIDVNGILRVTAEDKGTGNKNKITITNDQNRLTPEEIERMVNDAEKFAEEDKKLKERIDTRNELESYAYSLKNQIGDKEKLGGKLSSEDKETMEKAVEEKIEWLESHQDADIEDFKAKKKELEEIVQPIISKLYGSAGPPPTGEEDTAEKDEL
In short: as §1

[8] = molecular target: T3, glutathione-transferase Omega 1 (GSTO1) (Homo sapiens, UniProt P78417); assay: Cellular thermal shift assay; assay type: cell-based; settings: U87MG cells, 2 hours
T3 sequence (P78417 1-241): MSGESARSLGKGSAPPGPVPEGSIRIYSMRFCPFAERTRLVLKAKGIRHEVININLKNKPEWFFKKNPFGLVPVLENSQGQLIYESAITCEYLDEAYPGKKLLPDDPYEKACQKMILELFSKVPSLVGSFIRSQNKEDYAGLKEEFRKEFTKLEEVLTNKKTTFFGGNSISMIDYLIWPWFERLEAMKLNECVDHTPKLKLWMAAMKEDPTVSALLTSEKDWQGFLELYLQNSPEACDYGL
In short: as §1

PDI [9] = molecular target: T1, PDI; assay: DARTS assay in U87MG cell lysates, PDI; assay type: binding; settings: 100 μM compound, U87MG lysate
In short: (§2)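 U87MG cells at 80–85% confluence were lysed on ice for 10 min (150 mM NaCl, 1% NP-40, 0.5% deoxycholate, 50 mM Tris pH 8.0) and cleared at 18,000 × g. Lysate (5 mg/ml) was incubated with 100 μM test compound or DMSO for 30 min at RT. Pronase (0, 0.005, 0.01, 0.02 μg/μL) was added for 30 min at RT and stopped with protease inhibitors on ice. 20 μg protein was Western blotted; three independent experiments.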

GRP78 [10] = molecular target: T2, GRP78; assay: DARTS assay in U87MG cell lysates, GRP78; assay type: binding; settings: 100 μM compound, U87MG lysate
In short: as §2

GSTO1 = molecular target: T4, GSTO1 (Homo sapiens, UniProt P78417); assay: DARTS assay in U87MG cell lysates, GSTO1; assay type: binding; settings: 100 μM compound, U87MG lysate
T4 sequence (P78417 1-241): T3 sequence (P78417 1-241)
In short: as §2

U87MG cells [11] = assay: Bru-seq nascent RNA sequencing; assay type: cell-based, human; settings: 1 μM, 4 hours
In short: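 U87MG cells plated on day 1, given fresh medium on day 5, then exposed to test compound (1 μM) or DMSO for 4 h. Bromouridine (2 mM final) labelled nascent RNA during the last 30 min. Total RNA was isolated in TRIzol, and BrU-RNA was isolated, sequenced and mapped. Genes >300 bp with mean RPKM >0.5 (7,770 genes) were ranked by fold change vs DMSO.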

U87MG cells [12] = assay: Western blot of protein expression; assay type: cell-based, human; settings: 24-hour treatment
In short: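 U87MG cells were treated with test compound (1 or 2 μM) or vehicle for 24 h. 50 μg protein on 10% gels (12% for LC3B, DDIT3), transferred to PVDF. GAPDH loading control; triplicate experiments.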

U87MG cells [13] = assay: ROS detection assay; assay type: cell-based, human; settings: 5 μM, 24 hours; comparable to 100 μM hydrogen peroxide
In short: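 Trypsinized U87MG cells were loaded in suspension with 20 μM H2DCFDA for 30 min at 37 °C, washed, plated at 20,000 cells/well, rested 30 min, then treated. Fluorescence (493/523 nm) was read at 4, 6 and 24 h. Hydrogen peroxide (500, 100, 20 μM) served as reference. Means ± standard deviation of three independent experiments.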

U87MG cells [14] = assay: MTT cell viability with or without deferoxamine; assay type: cell-based; settings: Homo sapiens, U-87 MG, 12 h, read-out: IC50, cell viability, used alone
glioblastoma cells = assay: MTT growth inhibition of 35G8 combined with Z-VAD-FMK, necrostatin-1 or NAC; assay type: cell-based, human
U87MG cells [15] = test system: U87MG cells
U118MG cells [16] = test system: U118MG cells
NU04 cells [17] = test system: NU04 cells
A172 cells [18] = test system: A172 cells
PDI [19] = settings: reversible PDI modulator; cited from earlier work

T1 sequence (P07237 18-508): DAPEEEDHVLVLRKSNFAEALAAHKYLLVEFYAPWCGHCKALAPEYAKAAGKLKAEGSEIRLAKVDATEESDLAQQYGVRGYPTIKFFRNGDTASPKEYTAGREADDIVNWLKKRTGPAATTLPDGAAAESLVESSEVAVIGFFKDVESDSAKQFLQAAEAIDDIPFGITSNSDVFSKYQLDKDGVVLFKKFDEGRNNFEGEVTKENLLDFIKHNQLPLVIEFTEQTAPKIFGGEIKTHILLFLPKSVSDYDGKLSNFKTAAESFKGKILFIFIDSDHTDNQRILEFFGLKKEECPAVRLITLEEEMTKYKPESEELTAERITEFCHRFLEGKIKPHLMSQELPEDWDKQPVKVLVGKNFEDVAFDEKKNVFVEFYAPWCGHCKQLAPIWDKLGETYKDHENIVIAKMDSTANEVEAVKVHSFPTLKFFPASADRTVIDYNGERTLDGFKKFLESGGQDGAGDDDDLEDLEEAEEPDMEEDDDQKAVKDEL

Molecule: Cn1nc(Cc2ccccc2)nc2c(=O)n(C)c(=O)nc1-2 [Compound 4c, 3-Benzyl-1,6-dimethylpyrimido[5,4-e][1,2,4]triazine-5,7(1H,6H)-dione]
IC50 (PDI [1]): 0.33 ± 0.04 µM | IC50 (NU04 cells [2]): > 30 µM | IC50 (A172 cells [3]): 8.2 ± 2.5 µM | IC50 (U87MG cells [4]; Homo sapiens, U-87 MG, 72 h): 12.7 ± 3.7 µM | IC50 (U118MG cells [5]): 24 ± 7.4 µM

Molecule: Cc1nc2c(=O)n(C)c(=O)nc-2n(C)n1 [Compound 35G8, 1,3,6-Trimethylpyrimido[5,4-e][1,2,4]triazine-5,7(1H,6H)-dione]
IC50 (PDI [1]): 0.17 ± 0.01 µM | Effect on thermal stability of PDI (CETSA) (PDI [6]): destabilized | Effect on thermal stability of GRP78 (CETSA) (GRP78 [7]): little effect | Effect on thermal stability of GSTO1 (CETSA) [8]: stabilize | Protection of PDI from pronase proteolysis (DARTS) (PDI [9]): protected | Effect on degradation of GRP78 (DARTS) (GRP78 [10]): no effect | Effect on degradation of GSTO1 (DARTS) (GSTO1): no effect | CHAC1 transcription (U87MG cells [11]): 46 fold increase | DDIT3 transcription (U87MG cells [11]): 4 fold increase | EGR1 transcription (U87MG cells [11]): −5.65 fold change | HSPA5 transcription (U87MG cells [11]): 8 fold increase | IRS2 transcription (U87MG cells [11]): 12 fold increase | ITGA3 transcription (U87MG cells [11]): −3.89 fold change | TMEM74 transcription (U87MG cells [11]): 28 fold increase | TRIB3 transcription (U87MG cells [11]): 23 fold increase | TXN expression (U87MG cells [11]): 2 fold increase | TXNIP expression (U87MG cells [11]): 7.4 fold decrease | TXNIP transcription (U87MG cells [11]): −7.40 fold change | TXNRD1 expression (U87MG cells [11]): 9 fold increase | Cleaved LC3B expression (U87MG cells [12]; 2 μM): increased significantly | DDIT3 protein expression (U87MG cells [12]; 2 μM): increased | Expression of ATG3, ATG5, ATG7 and beclin 1 (U87MG cells [12]; 2 μM): did not change | GRP78 (HSPA5) protein expression (U87MG cells [12]; 2 μM): increased | HMOX1 protein expression (U87MG cells [12]; 1 or 2 μM): parallel increases | SLC7A11 protein expression (U87MG cells [12]; 1 or 2 μM): parallel increases | ROS induction (U87MG cells [13]): maximal ROS induction | IC50 (U87MG cells [14]): 2.2 ± 0.7 µM | Effect of N-acetyl-cysteine (NAC) on cytotoxicity of 35G8 (glioblastoma cells; NAC added at the same time as 35G8): did not affect | Protection from 35G8-induced cell death by necrostatin-1 pretreatment (glioblastoma cells; Necrostatin-1 added 1 hour prior to 35G8): did not protect | Protection from 35G8-induced cell death by Z-VAD-FMK pretreatment (glioblastoma cells; Z-VAD-FMK added 1 hour prior to 35G8): did not protect | IC50 (NU04 cells [2]): 0.8 ± 0.2 µM | IC50 (A172 cells [3]): 2 ± 0.6 µM | IC50 (U87MG cells [4]; Homo sapiens, U-87 MG, 72 h): 1.1 ± 0.2 µM | IC50 (U118MG cells [5]): 3.9 ± 0.1 µM

Molecule: Cc1nn(C)c2nc(=O)n(C)c(=O)c-2[n+]1[O-] [NC79]
Effect on cell growth (U87MG cells [4]; MTT): little effect on cell growth | IC50 (U87MG cells [4]; MTT, 72 hours): > 100 µM

Molecule: Cn1ncnc2c(=O)n(C)c(=O)nc1-2 [NC72]
IC50 (U87MG cells [4]; MTT, 72 hours): 0.5 ± 0.1 µM

IC50 (PDI [1]): 0.42 ± 0.07 µM
Molecule: COc1ccc(-c2nn(C)c3nc(=O)n(C)c(=O)c-3[n+]2[O-])cc1 [Compound 5d, 3-(4-Methoxyphenyl)-1,6-dimethyl-5,7-dioxo-1,5,6,7-tetrahydropyrimido[5,4-e][1,2,4]triazine 4-oxide]
IC50 (NU04 cells [2]): 1.5 ± 0.7 µM | IC50 (A172 cells [3]): 1.7 ± 0.1 µM | IC50 (U87MG cells [4]; Homo sapiens, U-87 MG, 72 h): 1.9 ± 0.7 µM | IC50 (U118MG cells [5]): 4.3 ± 0.1 µM

Molecule: Cn1nc(-c2ccccc2)nc2c(=O)n(C)c(=O)nc1-2 [Compound 4b, 1,6-Dimethyl-3-phenylpyrimido[5,4-e][1,2,4]triazine-5,7(1H,6H)-dione]
IC50 (PDI [1]): 0.39 ± 0.03 µM | IC50 (NU04 cells [2]): 3.7 ± 1.2 µM | IC50 (A172 cells [3]): 1.8 ± 0.4 µM | IC50 (U87MG cells [4]; Homo sapiens, U-87 MG, 72 h): 3 ± 0.3 µM | IC50 (U118MG cells [5]): 4.6 ± 0.5 µM

Molecule: Cn1c(=O)[nH]c2nncnc2c1=O [NC75]
Effect on cell growth (U87MG cells [4]; MTT): little effect on cell growth | IC50 (U87MG cells [4]; MTT, 72 hours): > 100 µM

IC50 (PDI [1]): 0.24 ± 0.04 µM
Molecule: Cn1nc(-c2ccc([N+](=O)[O-])cc2)nc2c(=O)n(C)c(=O)nc1-2 [Compound 4f, 1,6-Dimethyl-3-(4-nitrophenyl)pyrimido[5,4-e][1,2,4]triazine-5,7(1H,6H)-dione]
IC50 (NU04 cells [2]): 4.9 ± 1.2 µM | IC50 (A172 cells [3]): 1.1 ± 0.2 µM | IC50 (U87MG cells [4]; Homo sapiens, U-87 MG, 72 h): 1.8 ± 0.7 µM | IC50 (U118MG cells [5]): 6.2 ± 1.6 µM

Molecule: COc1cccc(-c2nc3c(=O)n(C)c(=O)nc-3n(C)n2)c1 [Compound 4e, 3-(3-Methoxyphenyl)-1,6-dimethylpyrimido[5,4-e][1,2,4]triazine-5,7(1H,6H)-dione]
IC50 (PDI [1]): 0.32 ± 0.01 µM | IC50 (NU04 cells [2]): 0.76 ± 0.22 µM | IC50 (A172 cells [3]): 1.5 ± 0.1 µM | IC50 (U87MG cells [4]; Homo sapiens, U-87 MG, 72 h): 1.1 ± 0.2 µM | IC50 (U118MG cells [5]): 2.4 ± 0.6 µM

Protection of PDI from pronase proteolysis (DARTS) (PDI [9]): protected | Effect on degradation of GRP78 (DARTS) (GRP78 [10]): no effect | Effect on degradation of GSTO1 (DARTS) (GSTO1): no effect | IC50 (U87MG cells [15]): 0.13 ± 0.07 µM | IC50 (U118MG cells [16]): 0.28 ± 0.04 µM | IC50 (NU04 cells [17]): 0.4 ± 0.1 µM | IC50 (A172 cells [18]): 0.12 ± 0.1 µM
Molecule: PACMA31

Molecule: O=C(C1CC1)N1CCN(Cn2sc3ccccc3c2=O)CC1 [LOC14]
EC50 (PDI [19]): 0.5 µM

IC50 (PDI [1]): 0.36 ± 0.05 µM
Molecule: COc1ccc(-c2nc3c(=O)n(C)c(=O)nc-3n(C)n2)cc1 [Compound 4d, 3-(4-Methoxyphenyl)-1,6-dimethylpyrimido[5,4-e][1,2,4]triazine-5,7(1H,6H)-dione]
IC50 (NU04 cells [2]): 0.86 ± 0.04 µM | IC50 (A172 cells [3]): 1.5 ± 0.4 µM | IC50 (U87MG cells [4]; Homo sapiens, U-87 MG, 72 h): 1.2 ± 0.2 µM | IC50 (U118MG cells [5]): 3.9 ± 0.6 µM
